Measured values: ChEMBL document CHEMBL1811772, “Identification of ostruthin from Peucedanum ostruthium rhizomes as an inhibitor of vascular smooth muscle cell proliferation” (J Nat Prod, 2011)
Activity calls are given as the source filed them. No cut-off for these calls is given here.

Columns and labels:
[1] = tested on: VSMC; test: Antiproliferative activity against serum-stimulated primary rat aortic VSMC at 30 uM after 30 mins by resazurin conversion assay; format: functional, tissue-based; conditions: Aorta
How it was run: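 Primary rat aortic VSMC were serum-starved 24 h, pretreated 30 min with 30 μM sample or 0.1% DMSO vehicle, and stimulated 48 h with 10% calf serum. Resazurin (10 μg/mL, 2 h) conversion was read as fluorescence at ex 535/em 580 nm and expressed as fold over unstimulated vehicle cells. Mean ± SD, n = 3, ANOVA/Tukey.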

[2] = tested on: A10; test: Antiproliferative activity against rat A10; format: functional, cell-based
[3] = Cytotoxicity against primary rat aortic VSMC as cell viability at 30 uM by trypan blue exclusion assay (reference value: 98+/-2%); format: cell-based; conditions: primary rat aortic vascular smooth muscle cells (VSMC), read-out: Activity
[4] = Antiproliferative activity against serum-stimulated primary rat aortic VSMC after 30 mins by resazurin conversion assay; format: functional, tissue-based; conditions: Aorta
How it was run: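 Sprague–Dawley rat thoracic aorta VSMC were seeded at 1 × 10^4 cells/well, serum-starved 24 h, pretreated 30 min with sample or vehicle (final DMSO 0.1%), then stimulated 48 h with 10% calf serum. They were then washed and given 10 μg/mL resazurin for 2 h, with fluorescence read at ex 535/em 580 nm. Signals were normalized to unstimulated vehicle cells. IC50 was obtained by nonlinear regression; mean ± SD from ≥3 independent experiments.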

[5] = Antiproliferative activity in primary rat aortic VSMC assessed as inhibition of serum-induced DNA synthesis pretreated 30 mins prior serum addition measured after 20 hrs by BrdU incorporation assay; conditions: Aorta

Structure (SMILES)	Activity [1]	other results
C/C=C(/C)C(=O)O[C@H](COc1c2ccoc2cc2oc(=O)ccc12)C(C)(C)O	inactive	–
CC(C)(O)[C@H](O)COc1c2ccoc2cc2oc(=O)ccc12	inactive	–
CC(C)=CCOc1c2ccoc2cc2oc(=O)ccc12	inactive	–
CC(C)=CCOc1c2occc2cc2ccc(=O)oc12	inactive	–
CC1(C)O[C@H]1COc1c2ccoc2cc2oc(=O)ccc12	inactive	–
COc1ccc2ccc(=O)oc2c1CC=C(C)C [OSTHOLE]	inactive	IC50 [2]: 13.6 µM
CC(C)=CCC/C(C)=C/Cc1cc2ccc(=O)oc2cc1O [OSTRUTHIN]	Active	viability at 30 µM [3]: 92%; IC50 [4]: 11 µM; IC50 [5]: 17 µM
